Measurements taken from ChEMBL document CHEMBL1132623, “Structure-based design, synthesis, and biological evaluation of irreversible human rhinovirus 3C protease inhibitors. 4. Incorporation of P1 lactam moieties as L-glutamine replacements” (J Med Chem, 1999).

Key:
[1] = target: T1, Human rhinovirus A protease (Human rhinovirus sp.) (UniProt Q4U254); experiment: Irreversible inhibition of human rhinovirus 3C protease
T1 sequence (whole entry): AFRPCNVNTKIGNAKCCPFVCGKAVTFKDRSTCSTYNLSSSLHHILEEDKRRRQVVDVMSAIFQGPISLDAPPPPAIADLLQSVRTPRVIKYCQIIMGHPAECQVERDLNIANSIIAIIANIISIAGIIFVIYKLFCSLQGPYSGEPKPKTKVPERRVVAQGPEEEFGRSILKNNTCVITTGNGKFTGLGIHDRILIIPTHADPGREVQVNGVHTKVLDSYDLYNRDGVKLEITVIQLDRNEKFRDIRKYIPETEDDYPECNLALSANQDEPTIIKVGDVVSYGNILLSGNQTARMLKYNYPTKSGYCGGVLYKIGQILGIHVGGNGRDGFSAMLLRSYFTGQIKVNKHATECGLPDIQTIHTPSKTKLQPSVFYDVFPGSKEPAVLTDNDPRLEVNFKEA

[2] = The 50% cytotoxic concentration was calculated as the concentration of the drug that decreased the percentage of formazan produced in drug-treated,uninfected cells to 50% of that produced in drug free uninfected cells on serotype 14.; format: functional
[3] = target: T2, Calpain-1 catalytic subunit (Homo sapiens) (UniProt P07384); experiment: % activity against calpain 1 remaining after 10-15 min at 10 uM; details: Sus scrofa
T2 sequence (whole entry): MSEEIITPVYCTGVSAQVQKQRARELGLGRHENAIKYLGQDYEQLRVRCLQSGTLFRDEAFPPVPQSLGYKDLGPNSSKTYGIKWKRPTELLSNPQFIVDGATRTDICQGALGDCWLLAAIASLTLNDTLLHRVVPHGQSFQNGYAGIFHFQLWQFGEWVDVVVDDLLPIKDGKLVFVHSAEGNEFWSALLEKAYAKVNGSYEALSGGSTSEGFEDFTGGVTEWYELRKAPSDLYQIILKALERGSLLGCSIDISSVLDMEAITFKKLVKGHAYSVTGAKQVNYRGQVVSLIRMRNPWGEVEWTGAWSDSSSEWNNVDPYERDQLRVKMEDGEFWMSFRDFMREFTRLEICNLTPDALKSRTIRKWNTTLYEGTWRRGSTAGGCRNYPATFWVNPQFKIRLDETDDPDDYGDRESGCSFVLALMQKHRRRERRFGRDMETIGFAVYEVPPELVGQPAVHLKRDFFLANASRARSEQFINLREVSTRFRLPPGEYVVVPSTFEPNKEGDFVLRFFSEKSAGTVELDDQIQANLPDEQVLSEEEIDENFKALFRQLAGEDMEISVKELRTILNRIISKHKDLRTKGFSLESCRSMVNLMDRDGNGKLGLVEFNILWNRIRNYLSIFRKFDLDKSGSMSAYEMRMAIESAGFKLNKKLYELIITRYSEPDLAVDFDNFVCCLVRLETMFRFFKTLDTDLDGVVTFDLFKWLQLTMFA
Method in brief: (§1)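 Purified proteases: human liver cathepsin B, porcine erythrocyte calpain I, human neutrophil elastase, bovine chymotrypsin, human thrombin and bovine trypsin. Each enzyme was incubated with inhibitor for 10-15 min, at 10 µM or at 2 µM where specified. Residual enzyme activity is reported as % remaining.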

[4] = target: Cathepsin B (Homo sapiens) (UniProt P07858); experiment: Inhibition of cathepsin B by the compound was measured as % activity of thrombin remaining after 10-15 min at 10 uM; method in brief: as §1
[5] = target: Chymotrypsinogen A (Bos taurus) (UniProt P00766); experiment: Inhibition of Chymotrypsinogen by the compound was measured as % activity of thrombin remaining after 10-15 min at 10 uM; method in brief: as §1
[6] = target: T3, Neutrophil elastase (Homo sapiens) (UniProt P08246); experiment: % activity against elastase remaining after 10-15 min at 10 uM; method in brief: as §1
T3 sequence (whole entry): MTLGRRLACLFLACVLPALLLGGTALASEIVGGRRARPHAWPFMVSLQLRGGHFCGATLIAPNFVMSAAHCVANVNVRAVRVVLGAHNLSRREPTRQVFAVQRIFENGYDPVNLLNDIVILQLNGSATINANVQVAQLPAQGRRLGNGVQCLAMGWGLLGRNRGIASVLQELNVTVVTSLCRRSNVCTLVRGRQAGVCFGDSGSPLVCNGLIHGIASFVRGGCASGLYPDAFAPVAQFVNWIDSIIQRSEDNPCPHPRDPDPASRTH

[7] = target: Prothrombin (Homo sapiens) (UniProt P00734); experiment: Inhibition of thrombin by the compound was measured as % activity of thrombin remaining after 10-15 min at 10 uM; method in brief: as §1
[8] = target: T4, Serine protease 1 (Bos taurus) (UniProt P00760); experiment: Inhibition of trypsin by the compound was measured as % activity of thrombin remaining after 10-15 min at 10 uM; method in brief: as §1
T4 sequence (whole entry): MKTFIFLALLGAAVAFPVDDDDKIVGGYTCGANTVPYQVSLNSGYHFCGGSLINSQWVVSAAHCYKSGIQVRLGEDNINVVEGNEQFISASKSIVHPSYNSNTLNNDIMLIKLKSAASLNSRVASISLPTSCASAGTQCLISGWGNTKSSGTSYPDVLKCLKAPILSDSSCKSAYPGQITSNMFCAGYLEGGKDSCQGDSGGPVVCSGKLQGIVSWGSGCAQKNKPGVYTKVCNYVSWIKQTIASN

[9] = target: T1, Human rhinovirus A protease (Human rhinovirus sp.); experiment: The EC90 was calculated as the concentration of drug that increased the percentage of formazan production in drug treated, virus infected cells to 50% of that produced by drug free uninfected cells on human rhinovirus 1A.; format: functional
[10] = target: T1, Human rhinovirus A protease (Human rhinovirus sp.); experiment: The EC90 was calculated as the concentration of drug that increased the percentage of formazan production in drug treated, virus infected cells to 50% of that produced by drug free uninfected cells on human rhinovirus 2.; format: functional
[11] = target: T1, Human rhinovirus A protease (Human rhinovirus sp.); experiment: The kobs/[I] value for the irreversible inhibitors was obtained by reaction initiated by addition of 50 nM 3CP,containing 1 uM substrate and varying inhibitor concentrations on serotype 2.
chymotrypsin = experiment: half life towards biological agent (chymotrypsin); format: ADME
Method in brief: (§2)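 Compound at 25 µM in 100 mM potassium phosphate pH 7.4 was preincubated 5 min at 37 °C. Reaction was started with chymotrypsin (5 units/mL) or porcine intestinal peptidase (0.1 units/mL). Aliquots taken at 0 and 60 min were quenched in CH3CN and centrifuged. Parent was quantified by reverse-phase C8 HPLC with UV at 220 nm. 1-Naphthyl butyrate hydrolysis was the peptidase esterase control.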

[12] = half life towards biological agent (dithiothreitol 5 mM); format: ADME; details: dithiothreitol solution
[13] = half life towards biological agent (dog plasma); format: ADME, organism-based, Canis lupus familiaris
Method in brief: (§3)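 Human plasma (CPDA) or heparinized animal plasma, with rat plasma diluted 1:1 in 100 mM phosphate pH 7.4, and buffer controls, n = 3. Compound was added to 25 µM final at 37 °C and sampled periodically over 1 h. Samples were quenched in CH3CN, centrifuged, dried, reconstituted and analysed by reverse-phase HPLC. 1-Naphthyl butyrate was the esterase control.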

[14] = half life towards biological agent (human plasma); format: ADME, organism-based; method in brief: as §3
peptidase = experiment: half life towards biological agent (peptidase); format: ADME; method in brief: as §2
[15] = target: T1, Human rhinovirus A protease (Human rhinovirus sp.); experiment: The EC90 was calculated as the concentration of drug that increased the percentage of formazan production in drug treated, virus infected cells to 50% of that produced by drug free uninfected cells on human rhinovirus-10.; format: functional
[16] = target: T1, Human rhinovirus A protease (Human rhinovirus sp.); experiment: The EC90 was calculated as the concentration of drug that increased the percentage of formazan production in drug treated, virus infected cells to 50% of that produced by drug free uninfected cells on human rhinovirus-14.; format: functional
[17] = half life towards biological agent (rat plasma); format: ADME, cell-free; method in brief: as §3
[18] = target: T2, Calpain-1 catalytic subunit (Homo sapiens); experiment: % activity against calpain 1 remaining after 10-15 min at 2 uM; details: Sus scrofa; method in brief: as §1
[19] = target: Cathepsin B (Homo sapiens) (UniProt P07858); experiment: Inhibition of cathepsin B by the compound was measured as % activity of thrombin remaining after 10-15 min at 2 uM; method in brief: as §1
[20] = target: Chymotrypsinogen A (Bos taurus) (UniProt P00766); experiment: Inhibition of Chymotrypsinogen by the compound was measured as % activity of thrombin remaining after 10-15 min at 2 uM; method in brief: as §1
[21] = target: T3, Neutrophil elastase (Homo sapiens); experiment: % activity against elastase remaining after 10-15 min at 2 uM; method in brief: as §1
[22] = target: Prothrombin (Homo sapiens) (UniProt P00734); experiment: Inhibition of thrombin by the compound was measured as % activity of thrombin remaining after 10-15 min at 2 uM; method in brief: as §1
[23] = target: T4, Serine protease 1 (Bos taurus); experiment: Inhibition of trypsin by the compound was measured as % activity of thrombin remaining after 10-15 min at 2 uM; method in brief: as §1
[24] = Increased percentage of formazan production in drug treated virus infected cells to equal 50% control drug free uninfected cells on serotype 14

CCOC(=O)/C=C/[C@H](C[C@@H]1CCCNC1=O)NC(=O)[C@H](Cc1ccccc1)NC(=O)[C@H](CC(C)C)NC(=O)OCc1ccccc1
K obs / 1 [1]: 239000 M⁻¹ s⁻¹
CC50 [2]: > 100000 nM

CCOC(=O)/C=C/[C@H](C[C@@H]1CCCNC1=O)NC(=O)[C@H](Cc1ccc(F)cc1)NC(=O)[C@@H](NC(=O)c1cc(C)on1)C(C)C
K obs / 1 [1]: 900000 M⁻¹ s⁻¹
CC50 [2]: > 100000 nM

CCOC(=O)/C=C/[C@H](CCC(=O)N(C)C)NC(=O)[C@H](Cc1ccccc1)NC(=O)[C@H](CC(C)C)NC(=O)OCc1ccccc1
CC50 [2]: > 100000 nM

CCOC(=O)/C=C/[C@H](C[C@@H]1CCCNC1=O)NC(=O)[C@@H](CC(=O)[C@@H](NC(=O)c1cc(C)on1)C(C)C)Cc1ccc(F)cc1
K obs / 1 [1]: 500000 M⁻¹ s⁻¹
CC50 [2]: > 100000 nM

CCOC(=O)/C=C/[C@H](C[C@@H]1CCNC1=O)NC(=O)[C@H](Cc1ccc(F)cc1)NC(=O)[C@@H](NC(=O)c1cc(C)on1)C(C)(C)C
Activity [3]: 100%
Activity [4]: 81%
Activity [5]: 97%
Activity [6]: 96%
K obs / 1 [1]: 980000 M⁻¹ s⁻¹
Activity [7]: 101%
Activity [8]: 95%
CC50 [2]: > 100000 nM

CCOC(=O)/C=C/[C@H](C[C@H]1CCNC1=O)NC(=O)[C@H](Cc1ccccc1)NC(=O)[C@H](CC(C)C)NC(=O)OCc1ccccc1
K obs / 1 [1]: 18000 M⁻¹ s⁻¹
CC50 [2]: > 100000 nM

CCOC(=O)/C=C/[C@H](CCC(N)=O)NC(=O)[C@@H](CC(=O)[C@@H](NC(=O)c1cc(C)on1)C(C)C)Cc1ccc(F)cc1
EC90 [9]: 630 nM
EC90 [10]: 280 nM

CCOC(=O)/C=C/[C@H](C[C@@H]1CCNC1=O)NC(=O)[C@H](Cc1ccccc1)NC(=O)[C@H](CC(C)C)NC(=O)OCc1ccccc1
K obs / 1 [1]: 257000 M⁻¹ s⁻¹
K obs / 1 [11]: 31000 M⁻¹ s⁻¹
CC50 [2]: > 100000 nM

CCOC(=O)/C=C/[C@H](C[C@@H]1CCNC1=O)NC(=O)[C@@H](CC(=O)[C@@H](NC(=O)c1cc(C)on1)C(C)C)Cc1ccc(F)cc1
half-life (chymotrypsin): > 1 h
half-life [12]: > 0.5 h
half-life [13]: > 1 h
half-life [14]: > 1 h
half-life (peptidase): > 1 h
Activity [3]: 100%
Activity [4]: 98%
Activity [5]: 100%
Activity [6]: 99%
EC90 [9]: 41 nM
K obs / 1 [1]: 1.09e+06 M⁻¹ s⁻¹
EC90 [10]: 30 nM
EC90 [15]: 100 nM
EC90 [16]: 20 nM
Activity [7]: 100%
Activity [8]: 100%
CC50 [2]: > 100000 nM
half-life [17]: < 2 min

CCOC(=O)/C=C/[C@H](C[C@@H]1CCNC1=O)NC(=O)[C@H](Cc1ccccc1)NC(=O)[C@@H](NC(=O)OCc1ccccc1)C(C)C
K obs / 1 [1]: 500000 M⁻¹ s⁻¹
CC50 [2]: > 100000 nM

CCOC(=O)/C=C/[C@H](CCC(=O)NC)NC(=O)[C@H](Cc1ccccc1)NC(=O)[C@H](CC(C)C)NC(=O)OCc1ccccc1
CC50 [2]: > 100000 nM

CCOC(=O)/C=C/[C@H](C[C@@H]1CCNC1=O)NC(=O)[C@H](Cc1ccc(F)cc1)NC(=O)[C@@H](NC(=O)c1cc(C)on1)C(C)C
Activity [3]: 100%
Activity [4]: 96%
Activity [5]: 101%
Activity [6]: 100%
EC90 [9]: 140 nM
K obs / 1 [1]: 1.5e+06 M⁻¹ s⁻¹
EC90 [10]: 50 nM
EC90 [15]: 140 nM
EC90 [16]: 40 nM
Activity [7]: 103%
Activity [8]: 100%
CC50 [2]: > 100000 nM

CCOC(=O)/C=C/[C@H](CN1CCNC1=O)NC(=O)[C@H](Cc1ccccc1)NC(=O)[C@H](CC(C)C)NC(=O)OCc1ccccc1
K obs / 1 [1]: 10900 M⁻¹ s⁻¹
CC50 [2]: > 100000 nM

CCOC(=O)/C=C/[C@H](CCC(N)=O)NC(=O)[C@H](Cc1ccccc1)NC(=O)[C@H](CC(C)C)NC(=O)OCc1ccccc1
Activity [18]: 100%
Activity [19]: 39%
Activity [20]: 96%
Activity [21]: 92%
Activity [22]: 101%
Activity [23]: 98%
CC50 [2]: > 320000 nM
EC50 [24]: 540 nM
